Screening data as filed in PubChem BioAssay.
SENP8 block-1 = SENP8 protease inhibitors, primary screen, biochemical, luminescence | Sentrin-specific protease 8 (Homo sapiens), Q96LD8 | purified SENP8, Z-RLRGG-aminoluciferin cleavage | inhibition, % at 10 µM | actives 1.2% (n = 330,000) | AID 2540, 2010; in the data active = inhibition above about 50%
SENP8 block-2 = human SENP8 protease inhibitors, primary screen, biochemical, fluorescence, Nedd8 protein substrate, uHTS. recombinant SENP8. inhibition, % at 20 µM. actives 0.64% (n = 360,000). AID 602440, 2012; in the data active = inhibition mostly above about 40%, no sharp cut-off; inactive = mostly below about 27%
SENP7 inh = SENP7 protease inhibitors, primary screen, biochemical, luminescence, uHTS; Sentrin-specific protease 7 (Homo sapiens), Q9BQF6; recombinant SENP7, Z-RLRGG-aminoluciferin luminescence, 40 min; inhibition, % at 5 µM; actives 1.5% (n = 330,000);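 active = inhibition above about 50% at the single test dose, limit read from the data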
Target sequence (Q9BQF6 706-1050 limits assumed): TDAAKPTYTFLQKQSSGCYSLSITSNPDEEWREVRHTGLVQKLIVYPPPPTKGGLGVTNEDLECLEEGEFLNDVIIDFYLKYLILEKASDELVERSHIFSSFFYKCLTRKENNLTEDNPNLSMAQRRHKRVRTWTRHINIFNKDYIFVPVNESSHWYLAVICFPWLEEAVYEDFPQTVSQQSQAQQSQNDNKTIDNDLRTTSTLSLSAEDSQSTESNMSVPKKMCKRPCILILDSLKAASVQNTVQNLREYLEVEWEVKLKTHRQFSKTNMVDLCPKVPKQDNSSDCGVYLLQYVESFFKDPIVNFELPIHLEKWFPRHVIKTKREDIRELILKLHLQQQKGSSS
Platelet DG rel = inhibitors of platelet dense granule secretion, primary screen, cell-based, MLPCN, human platelets. human platelet-rich plasma, SFLLRN dense granule ATP release, luminescence. inhibition, %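 (compounds screened at 7.5 µM in platelet-rich plasma)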. actives 0.22% (n = 300,000);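 active = mean replicate score, as percent of positive control, at or above 50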
SENP1 inh = human SENP1 catalytic domain inhibitors, primary screen, biochemical, FRET, uHTS | Sentrin-specific protease 1 (Homo sapiens), Q9P0U3 | recombinant SENP1 catalytic domain, CyPet-SUMO1-YPet FRET cleavage | inhibition, % at 10 µM | actives 0.21% (n = 360,000) | AID 624204, 2012;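 active = inhibition at least 30% at 10 µM, raw YFP signal under a set limit, fluorescence ratio 0.5 to 1.5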
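Test system: hSENP1 catalytic domain, recombinant; Amount: 20 pM final SENP1 enzyme; Medium: Tris pH 8 buffer plus EDTA, NaCl, BME, BSA, NP40, catalase; Schedule: 50 min enzyme reaction, room temperature, light-protected; Technique: FRET fluorescence in CFP and YFP emission channels; Controls: no-enzyme wells low, DMSO-plus-enzyme wells high control.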
SENP6 inh = SENP6 protease inhibitors, primary screen, biochemical, luminescence, uHTS; Recombinant SENP6 catalytic domain, aminoluciferin luminescence; inhibition, % at 10 µM; actives 1.8% (n = 330,000); AID 2599, 2010;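 active = inhibition above about 50% at the single tested dose, limit read from the data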
SENP8 conf = SENP8 protease inhibitors, retest, confirmation, biochemical, luminescence, single concentration; shares compounds with SENP7 inh; actives 40% (n = 6,200); inhibition, % at 12.5 µM; Recombinant SENP8, Z-RLRGG-aminoluciferin luminescence, 60 min;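 active = mean inhibition across replicates above about 50%, limit read from the data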
SENP6 confirm = SENP6 protease inhibitors, confirmation, biochemical, luminescence, single concentration; AID 488915, 2010; shares compounds with SENP7 inh; inhibition, % at 12.5 µM; actives 58% (n = 6,200); recombinant SENP6, Z-RLRGG-aminoluciferin luminescence
SENP7 confirm = SENP7 protease inhibitors, retest, confirmation, biochemical, luminescence, single concentration. shares compounds with SENP7 inh. recombinant SENP7, Z-RLRGG-aminoluciferin luminescence, 40 min. inhibition, % at 12.5 µM. actives 69% (n = 6,200). AID 488917, 2010
Casp3 SENP sel = caspase-3 protease inhibitors, confirmation, selectivity assay for SENP inhibitor project, biochemical, single concentration; shares compounds with SENP7 inh; purified caspase-3, Z-DEVD-aminoluciferin luminescence, 60 min; inhibition, % at 12.5 µM; actives 60% (n = 6,200);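 active = mean inhibition above about 50%, limit read from the data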
Target sequence (P42574 28-227 limits assumed): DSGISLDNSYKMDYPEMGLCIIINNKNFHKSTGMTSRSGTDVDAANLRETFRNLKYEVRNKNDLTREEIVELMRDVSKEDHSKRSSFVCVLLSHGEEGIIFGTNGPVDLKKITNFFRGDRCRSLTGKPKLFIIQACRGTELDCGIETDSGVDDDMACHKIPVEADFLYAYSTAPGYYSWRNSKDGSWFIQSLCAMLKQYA
Luc interf = interferes with luciferase luminescence in SENP counter-screen; shares compounds with SENP7 inh; Pre-incubated SENP8/Z-RLRGG-aminoluciferin, luciferase luminescence interference; inhibition, % at 12.5 µM; actives 39% (n = 6,200); AID 488919;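 active = mean inhibition above about 50% when retested at one dose, limit read from the data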
Numbers stand for hits; i = inactive; nt = no result shown. Compounds with a hit are over-represented: about 2.6% of the library has one in this group of screens.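 Rule for the calls, unless noted: active = mean inhibition above about 50% in the one-dose retest (limit read from the data); inactive = the rest.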

SMILES	SENP8 block-1	SENP8 block-2	SENP7 inh	Platelet DG rel	SENP1 inh	SENP6 inh	SENP8 conf	SENP6 confirm	SENP7 confirm	Casp3 SENP sel	Luc interf
CCOc1ccc(C(=O)Nc2cccc(C(=O)O)c2)cc1Cl	97	i	100	i	i	95	98	99	102	90	98
CCCCn1nnnc1SCC(=O)NC1CCCCC1	i	i	i	i	i	i	nt	nt	nt	nt	nt
Fc1ccc(-n2nnc(-c3cccnc3Cl)n2)cc1	72	i	81	i	i	74	73	75	92	84	74
c1ccn2c(c1)nc1c2nc2ccccn21	i	i	i	i	i	i	nt	nt	nt	nt	nt
O=C(NNC(=O)c1ccccc1-n1cccc1)c1cccnc1	nt	i	nt	nt	i	nt	nt	nt	nt	nt	nt
CCOC(=O)c1cc2ccc(OC(=O)c3ccco3)cc2oc1=O	i	i	63	i	i	56	55	61	87	89	56
Cc1ccc(C(=O)NCCNc2ncc(C(F)(F)F)cc2Cl)cc1[N+](=O)[O-]	i	i	i	i	i	i	nt	nt	nt	nt	nt
CCN(CC(=O)Nc1ccc(NC(C)=O)cc1)C(=O)c1cc2c(s1)CCCCC2	i	i	i	nt	i	i	nt	nt	nt	nt	nt
CCN(CC(=O)Nc1cc(Cl)ccc1C)C(=O)c1nc2nc(C)cc(C)n2n1	i	i	i	nt	i	i	nt	nt	nt	nt	nt
C=CCCC(=O)NC1CCCc2c1cnn2-c1ccccc1F (centres undefined)	i	i	i	i	i	i	nt	nt	nt	nt	nt
Cc1ccccc1-c1cc2nc(-c3ccc([N+](=O)[O-])cc3)cc(=O)n2[nH]1	i	i	i	i	i	i	nt	nt	nt	nt	nt
O=C(Cn1c(=O)n(CCC(=O)N2CCCCC2)c(=O)c2sccc21)NCc1ccccc1	i	i	i	i	i	i	nt	nt	nt	nt	nt
CC(Nc1ccc(S(=O)(=O)N2CCN(C)CC2)cc1[N+](=O)[O-])c1ccccc1 (centres undefined)	i	i	i	nt	i	i	nt	nt	nt	nt	nt
COc1ccc2nc(NC(=O)c3cnccn3)sc2c1	i	i	76	i	i	i	i	i	82	80	i
COc1ccc(S(=O)(=O)NCCCn2ccnc2)cc1Cl	i	i	i	i	i	i	nt	nt	nt	nt	nt
C=CCN1C=C2C(=O)C(C)(OC(=O)c3cnc4ccccc4n3)C(=O)C=C2C=C1/C=C/COC (centres undefined)	i	i	i	i	i	i	nt	nt	nt	nt	nt
CN=C1S/C(=C\c2ccc(SC)cc2)C(=O)N1C	62.2	i	62.4	i	i	70.0	69.1	67.1	84.3	64.6	i
CC(C)OCCCNC1=C(Cl)C(=O)c2ccccc2C1=O	i	68	i	i	i	62	i	51	i	i	i
CCOC(=O)c1[nH]c2cc(OC)c(OC)cc2c1N	i	i	i	i	i	i	nt	nt	nt	nt	nt
O=C(c1cccs1)c1coc2ccc(O)cc12	i	i	i	i	i	54	i	i	77	i	i
COCCCN1CN=C(Nc2nc3ccccc3o2)NC1	i	i	i	i	i	i	nt	nt	nt	nt	nt
CC(=O)Nc1ccc(-c2nc3ccc(NC(C)=O)cc3o2)cc1	i	i	i	i	i	i	nt	nt	nt	nt	nt
Cc1nnsc1NC(=O)OCc1ccccc1Cl	i	i	i	i	i	55	i	i	63	i	i
Cc1cccc([C@H]2[C@@H]3C=CCC[C@@H]3C(=O)N2Cc2ccccc2)c1	nt	i	i	nt	i	nt	nt	nt	nt	nt	nt
O=C(Nc1ccc2c(c1)CCC2)c1cnccn1	i	i	i	i	i	52	55	52	83	77	i
SMILES	SENP8 block-1	SENP8 block-2	SENP7 inh	Platelet DG rel	SENP1 inh	SENP6 inh	SENP8 conf	SENP6 confirm	SENP7 confirm	Casp3 SENP sel	Luc interf
COC(=O)c1ccc(NC(=O)Nc2ccccc2C)cc1	83	i	92	i	i	91	89	89	99	89	i
Cc1ccc(S(=O)(=O)N2CCCCC2CCNC(=O)C(=O)NCc2ccccc2)cc1 (centres undefined)	i	i	i	i	i	i	nt	nt	nt	nt	nt
COc1ccccc1CC(=O)OC(C)C(=O)Nc1ccc(S(=O)(=O)N2CCCCC2)cc1 (centres undefined)	i	i	i	nt	i	i	nt	nt	nt	nt	nt
Cn1c2ccccc2c(=O)c2ccc(NCCc3cccs3)cc21	66.3	i	i	nt	i	68.0	80.7	88.5	96.7	79.0	i
O=C(Nc1ccc(-c2nc3ccccc3[nH]2)cc1)C1CCCO1 (centres undefined)	88	i	93	87	i	87	92	92	99	96	79
O=C(Nc1ccc(Cl)cc1Cl)c1ccc2c(c1)OCCO2	90	i	92	nt	i	93	66	84	95	88	i
O=C1C2CC=CCC2C(=O)N1c1nccs1 (centres undefined)	nt	i	nt	nt	i	nt	nt	nt	nt	nt	nt
Cc1cc(OCC(=O)Nc2cc(C(C)(C)C)on2)ccc1[N+](=O)[O-]	i	i	i	i	i	i	nt	nt	nt	nt	nt
COc1ccc(NC(=O)c2ccccc2)cc1	i	i	58	nt	i	51	i	i	78	79	57
Nc1nc(N)nc(-c2ccc(Cl)c(Cl)c2)n1	i	i	59	nt	i	56	i	i	78	i	62
COc1ccc(-c2cc(=O)c3c(O)c(OC)c(O)cc3o2)cc1	83	i	87	i	i	84	90	90	99	89	55
CC(NC(=O)c1ccc(F)cc1F)C1CC2CCC1C2 (centres undefined)	i	i	i	i	i	i	nt	nt	nt	nt	nt
COc1ncccc1C(=O)N1CCCC(C(=O)c2cc(F)ccc2F)C1 (centres undefined)	i	i	i	i	i	i	nt	nt	nt	nt	nt
O=C(Nc1ccc(F)cc1)Nc1cccnc1Cl	77	i	85	i	i	81	i	78	96	88	81
